What all share (assay type): functional, cell-based
For test [1], the system named is A2780. The test can be described thus: Inhibitory effect of Gold(III) complex, [Au(bipy-H)(OH)]-[PF6] on growth of cisplatin-sensitive A2780/S human tumor cell lines. The gist of the method:
(§1)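 Human ovarian carcinoma cells (A2780/S; A2780/R derived from it by repeated 1 h weekly exposure to 50 µM; SKOV3) grown exponentially in RPMI1640 with 10% FCS and antibiotics at 37 °C, 5% CO2. Drugs dissolved in sterile bidistilled water, 72 h exposure, growth measured by sulforhodamine B assay. IC50 is the concentration inhibiting growth by 50% versus control.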

In test [2] the test system is SK-OV-3. The test can be described thus: Inhibitory effect of Gold(III) complex, [Au(bipy-H)(OH)]-[PF6] on growth of cisplatin-resistant SKOV3 human tumor cell lines. Summed up:
as §1

The subject of test [3] is CCRF-CEM. The test can be described thus: Inhibitory effect of Gold(III) complex, [Au(bipy-H)(OH)]-[PF6] on growth of cisplatin-resistant CCRF-CEM/R human tumor cell lines. Summed up: (§2)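 Human T-lymphoblastoid leukemia CCRF-CEM/S cells, and CCRF-CEM/R cells selected by continuous exposure to rising cisplatin and kept in 10 µM cisplatin. Exponentially growing cells in RPMI1640 with 10% FCS and antibiotics at 37 °C, 5% CO2. Water-dissolved drugs applied for 72 h, growth read by Coulter counter cell counting. IC50 is 50% growth inhibition versus control.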

In test [4] the test system is CCRF-CEM. In words: Inhibitory effect of Gold(III) complex, [Au(bipy-H)(OH)]-[PF6] on growth of cisplatin-sensitive CCRF-CEM/S human tumor cell lines. The gist of the method:
as §2

Test [5] deals with A2780. The test can be described thus: Inhibitory effect of Gold(III) complex, [Au(bipy-H)(OH)]-[PF6] on growth of cisplatin-resistant A2780/R human tumor cell lines. The gist of the method:
as §1

Test [6] has as its system SK-OV-3. The test can be described thus: Inhibitory effect of Gold(III) complex, 2,2' bipy on growth of cisplatin-resistant SKOV3 human tumor cell lines. Summed up:
as §1

Test [7] has as its system A2780. The test can be described thus: Inhibitory effect of Gold(III) complex, 2,2' bipy on growth of cisplatin-resistant A2780/R human tumor cell lines. The gist of the method: as §1
Test [8] deals with CCRF-CEM. The test can be described thus: Inhibitory effect of Gold(III) complex, 2,2' bipy on growth of cisplatin-resistant CCRF-CEM/R human tumor cell lines. Summed up:
as §2

Test [9] relates to A2780. In words: Inhibitory effect of Gold(III) complex, 2,2' bipy on growth of cisplatin-sensitive A2780/S human tumor cell lines. The gist of the method: as §1
In test [10] the test system is CCRF-CEM. In words: Inhibitory effect of Gold(III) complex, 2,2' bipy on growth of cisplatin-sensitive CCRF-CEM/S human tumor cell lines. Summed up: as §2
For test [11], the system named is SK-OV-3. In words: Inhibitory effect of Gold(III) complex, CDDP on growth of cisplatin-resistant SKOV3 human tumor cell lines. The gist of the method:
as §1

Test [12] concerns CCRF-CEM. The test can be described thus: Inhibitory effect of Gold(III) complex, CDDP on growth of cisplatin-sensitive CCRF-CEM/S human tumor cell lines. The gist of the method:
as §2

Test [13] deals with CCRF-CEM. In words: Inhibitory effect of Gold(III) complex, CDDP on growth of cisplatin-resistant CCRF-CEM/R human tumor cell lines. Summed up:
as §2

The test system of test [14] is A2780. The test can be described thus: Inhibitory effect of Gold(III) complex, CDDP on growth of cisplatin-resistant A2780/R human tumor cell lines. Summed up:
as §1

For test [15], the system named is A2780. The test can be described thus: Inhibitory effect of Gold(III) complex, CDDP on growth of cisplatin-sensitive A2780/S human tumor cell lines. Summed up:
as §1

The test system of test [16] is A2780. In words: Inhibitory effect of Gold(III) complex, [Au(bipy)-(OH)2]-[PF6] on growth of cisplatin-resistant A2780/R human tumor cell lines. The gist of the method: as §1
The subject of test [17] is CCRF-CEM. In words: Inhibitory effect of Gold(III) complex, [Au(bipy)-(OH)2]-[PF6] on growth of cisplatin-resistant CCRF-CEM/R human tumor cell lines. Summed up:
as §2

For test [18], the system named is A2780. In words: Inhibitory effect of Gold(III) complex, [Au(bipy)-(OH)2]-[PF6] on growth of cisplatin-sensitive A2780/S human tumor cell lines. The gist of the method: as §1
The subject of test [19] is CCRF-CEM. The test can be described thus: Inhibitory effect of Gold(III) complex, [Au(bipy)-(OH)2]-[PF6] on growth of cisplatin-sensitive CCRF-CEM/S human tumor cell lines. Summed up:
as §2

Test [20] deals with SK-OV-3. The test can be described thus: Inhibitory effect of Gold(III) complex, [Au(bipy)-(OH)2]-[PF6] on growth of cisplatin-resistant SKOV3 human tumor cell lines. The gist of the method: as §1

Broadly, the IC50 is the concentration needed to halve the response being measured. Low values mean inhibition by little substance, high ones a need for much substance. For “8,8-dimethyl-8,12b-dihydro-7b,12c-diazoniabenzo[a]aceanthrylen-12b-ol(gold(III)complex) with Phosphorous hexa fluoride”, the IC50 worked out at 3.3 µM in the test on A2780 [1]; 13.3 µM in the test with SK-OV-3 [2]; 51.2 µM in the test on CCRF-CEM [3]; 11.9 µM in the test with CCRF-CEM [4]; 8.2 µM in the test with A2780 [5].
Turning to `c1ccc(-c2ccccn2)nc1` [DIPYRIDYL], the IC50 was 41.3 µM with SK-OV-3 [6]; 44.8 µM with A2780 [7]; 61.7 µM with CCRF-CEM [8]; greater than 20 µM with A2780 [9]; 51.9 µM with CCRF-CEM [10].
As for CISPLATIN, the IC50 in the test on SK-OV-3 [11] was 21.6 µM; in the test with CCRF-CEM [12] it was 1 µM; in the test with CCRF-CEM [13], 14.1 µM; in the test with A2780 [14] it was 15.3 µM; in the test on A2780 [15], 1.3 µM.
Take “pyrido[1',2':3,4]imidazo[1,5-a]pyridinediium-6,6-diol(gold(III)complex) with Phosphorous hexa fluoride”: the IC50 in the test with A2780 [16] came out at 24.1 µM; in the test on CCRF-CEM [17], 58.6 µM; in the test on A2780 [18], 8.8 µM; with CCRF-CEM [19], 52.9 µM; in the test with SK-OV-3 [20], 34.4 µM.

The record behind these values is ChEMBL document CHEMBL1135918, “Gold(III) complexes with bipyridyl ligands: solution chemistry, cytotoxicity, and DNA binding properties” (J Med Chem, 2002).
